Cav32 inh = blocks human Cav3.2 T-type calcium channel | O95180 | Cav3.2-expressing cells, Fluo-4 calcium fluorescence FDSS; active compounds read low | B-score at 10 µM | hit rate 4% among 100,000 | AID 449739;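 active = single-dose well whose peak fluorescence ratio is a statistical outlier from its plate by either plate-standardised score or position-corrected B-score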
PLK1 inh = inhibitors of human PLK1 kinase; AID 619; recombinant PLK1 kinase, TR-FRET peptide phosphorylation; P53350; inhibition, % at 10 µM; hit rate 0.53% among 97,000;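 active = inhibition of 50% or more in the single-concentration screen; inactive = inhibition below 50%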;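 note: 0% = DMSO max control and 100% = H-89 dihydrochloride min control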
Target sequence (P53350 whole entry, looked up): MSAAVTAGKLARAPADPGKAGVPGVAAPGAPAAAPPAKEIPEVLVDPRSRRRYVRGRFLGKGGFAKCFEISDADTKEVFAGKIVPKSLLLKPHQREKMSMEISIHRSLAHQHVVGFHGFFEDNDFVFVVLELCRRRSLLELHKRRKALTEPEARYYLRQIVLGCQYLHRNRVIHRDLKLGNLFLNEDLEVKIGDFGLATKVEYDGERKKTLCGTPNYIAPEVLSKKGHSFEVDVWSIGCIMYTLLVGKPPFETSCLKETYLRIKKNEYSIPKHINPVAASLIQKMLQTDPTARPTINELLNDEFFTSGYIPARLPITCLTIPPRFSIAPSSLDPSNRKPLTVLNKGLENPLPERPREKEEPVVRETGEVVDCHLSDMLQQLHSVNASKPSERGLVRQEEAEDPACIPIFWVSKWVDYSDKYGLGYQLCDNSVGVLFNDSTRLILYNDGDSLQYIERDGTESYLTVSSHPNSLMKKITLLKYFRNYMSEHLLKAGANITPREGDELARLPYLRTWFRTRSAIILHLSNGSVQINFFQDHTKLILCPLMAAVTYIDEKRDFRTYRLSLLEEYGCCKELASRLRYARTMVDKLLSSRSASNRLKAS
FAK inh = FAK (human) kinase inhibition; biochemical FAK kinase activity assay; inhibition, %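 (tested at 7 µM)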; Q05397; hit rate 0.84% among 97,000; in the data active = inhibition above about 19%;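 note: 0% = DMSO and 100% = reference compound high control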
Pyk2 oligo antag = antagonists of human Pyk2 oligomerization; Q14289; Q293 cells, Pyk2 FERM NanoBiT luminescence; active compounds read low; z-score (the deposit names both 25 µM and 10 µM); hit rate 0.83% among 99,000;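 active = Z-score of -3 or lower, scaled per plate to the spread of control and sample wells; inactive = z-score above -3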;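 note: negative z-score means lost luminescence so less FERM oligomerization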
HIV Rev-RRE inh = disrupts HIV-1 Rev binding to RRE RNA | P05866 | Rev peptide-RRE RNA binding, FRET | AID 704 | inhibition, % at 8 µM | hit rate 0.79% among 97,000;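 active = inhibition above the screen-wide mean plus 3 SD, cut at about 35% in these data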;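 note: 0% = median DMSO wells and 100% = median Neomycin B control wells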
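Material: labelled RRE RNA duplex and labelled Rev peptide / Buffer or medium: HEPES pH 7.5 salt buffer with EDTA / Compound dosing: single point, 8 µM final nominal compound concentration / Benchmarks: DMSO low control, neomycin B high control / Timing: 5 min preincubation and 15 min binding, 25 °C / Technique: FRET fluorescence readout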
Plk1 PBD FP = blocks phosphopeptide binding to human Plk1 polo box domain | Plk1 PBD phosphopeptide binding, fluorescence polarization | AID 693 | inhibition, %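 (tested at about 20 µM)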 | hit rate 0.13% among 97,000 | P53350; in the data active = inhibition above about 34%, passing the limit was not always enough
* hit, by the source's call; . = not tested or not shown; [ ] = dose if it differs, or a comment. In the library only some 5.8% were active in any assay of this set; here they are far more common.

SMILES	Cav32 inh	PLK1 inh	FAK inh	Pyk2 oligo antag	HIV Rev-RRE inh	Plk1 PBD FP
C=CCN1C(=O)C(C)(C)Nc2ccccc21	0.42	-17	3	-0.71	6	2
FC(F)(F)c1nc2ccccc2nc1N/N=C\c1ccccc1	.	-10	-2	0.21	6	21
O=C(CSc1nc(-c2ccccc2)c(-c2ccccc2)[nH]1)NCCN1C(=O)CSC1=O	2.1	-11	10	-0.97	4	-5
CCOC(=O)/C(=C\c1ccccc1)C(=O)c1cc(C(C)=O)c(Nc2ccccc2)s1	-1.1	-4	-1	-3*	13	-4
Nc1c(C(=O)Nc2ccccc2)sc2nc3c(c(-c4ccco4)c12)CCCC3	-2.1	-16	1	-1.1	5	13
Cc1ccc(CCNC(=O)c2nnn(-c3cc(C)cc(C)c3)c2N)cc1	-0.65	-4	0	-0.37	9	-21
COc1ccc(S(C)(=O)=O)cc1S(C)(=O)=O	.	-6	-3	-0.56	8	-10
O=S(=O)(c1ccccc1)c1nc(-c2ccco2)oc1NCCN1CCOCC1	-2.3	-2	-1	0.29	11	-11
O=C(N(Cc1ccccc1)c1ccccn1)C12CC3CC(CC(C3)C1)C2	-3.6*	-12	0	-0.51	17	-34
CC(=O)N(CCC(Cc1ccccc1)c1ccc2c(c1)OCO2)Cc1ccc(Cl)cc1 (stereo unspecified)	-3.1*	2	2	-2.1	-2	-1
CN(C)c1cccc(C(=O)n2cc(C(=O)c3cc(F)ccc3O)cn2)c1	-3.9*	-7	5	-0.17	2	-1
Cc1cccc(N2CCN(CC(=O)Nc3nccs3)CC2)c1C	-6.3*	-2	-1	0.52	12	-14
CCN1C(=O)CC(c2ccco2)Sc2ccccc21 (stereo unspecified)	-0.64	.	.	0.02	.	.
C=CCNC(=O)/C(C#N)=C/c1cn(-c2ccccc2)nc1-c1cccs1	.	.	.	0.8	.	.
COCc1cc(C)nc(OCC(=O)N/N=C\c2cc(C)n(-c3cccc(C(F)(F)F)c3)c2C)c1C#N	-4.8*	-5	0	0.47	0	-29
CCOc1ccc(NS(=O)(=O)c2ccc(SC)cc2)cc1	-5.9*	-12	4	-0.91	8	1
CCCCN1C(=O)c2ccc(C(=O)Nc3c(N)n(CCCC)c(=O)n(C)c3=O)cc2C1=O	0.29	.	.	-0.37	.	.
O=C(C1CCN(S(=O)(=O)c2ccc3c(c2)OCCO3)CC1)N1CCc2ccccc21	0.48	.	.	-1.4	.	.
CCCN1C(=O)/C(=C/c2ccc(C)s2)SC1=Nc1ccc(OC)cc1	-0.75	-5	-2	0.26	9	13
Cc1sc(NC(=O)c2ccco2)c(CN2CCC(C)CC2)c1C	-5.2*	-7	1	-0.46	9	-20
N#CC1=C2SCN(c3ccccc3)CN2C(=O)CC1c1ccccc1Cl (stereo unspecified)	-1.3	56*	-1	.	3	8
CC1(C)Cc2c(c(N3CCOCC3)nc3sc(-c4ccc(C(=O)O)o4)c(N)c23)CO1	0.42	-9	0	-0.2	40*	-7
Cc1ccc(S(=O)(=O)NNc2nc3ccccc3nc2C(F)(F)F)cc1	-3.4*	0	0	0.23	7	14
COc1ccc(C2CC(=O)N3C(=C2C#N)SCC3(O)c2ccccc2)cc1 (stereo unspecified)	-6*	-3	0	-2.7	10	-8
Cc1ccc(-c2csc(NC(=O)CSc3nc(C)cs3)n2)cc1	-4.6*	-8	0	0.85	9	-7
SMILES	Cav32 inh	PLK1 inh	FAK inh	Pyk2 oligo antag	HIV Rev-RRE inh	Plk1 PBD FP
CC(C)(C)c1ccc(CN2C3=NCCCN3c3ccccc32)cc1	-6.3*	-7	0	0.05	13	11
CC(C)(C)C1CC=C2C(C#N)=C(N)C(C#N)(C#N)C(c3cccs3)C2C1 (stereo unspecified)	.	-16	-1	.	49*	-17
CN(C)c1ccc(C=C2C(=O)OC(C)(C(C)(C)C)OC2=O)cc1 (stereo unspecified)	0.4	-16	-5	-0.62	63*	-13
COc1ccc(S(=O)(=O)Nc2ccc(F)cc2)cc1N(C)S(=O)(=O)c1ccc(Cl)cc1	-5*	-10	3	-2.3	15	-2
O=S(=O)(c1ccc2c(c1)OCCO2)N1CCC(c2nc3ccccc3s2)CC1	-0.009	-9	-6	-3.1*	-3	-1
CC/C(O)=C1\C(=O)CC(c2ccccc2)CC1=NCCc1c(C)[nH]c2ccc(C)cc12 (stereo unspecified)	-4.6*	.	.	.	.	.
COc1ccc(C(c2nnnn2C2CCCCC2)N2CCN(c3ccccc3)CC2)cc1 (stereo unspecified)	.	-2	0	.	0	14
c1ccc2sc(SN3CCOCC3)nc2c1	0.33	.	.	1.2	.	.
Cc1cc(C)cc(SCc2noc(C(=O)NCCN(C)C)c2C(=O)NCCN(C)C)c1	0.52	.	.	.	.	.
CCCOc1ccc(/C=N/NC(=O)C2CCCN2S(=O)(=O)c2ccc(Cl)cc2)cc1 (stereo unspecified)	0.82	-13	3	0.08	-3	-27
CCCc1cc(=O)oc2cc(C)cc(O)c12	-1.5	-28	-2	-2.3	2	-26
O=C(NCc1ccccc1C(F)(F)F)C1CC(c2ccc(C(F)(F)F)cc2)=NO1 (stereo unspecified)	-2.3	.	.	.	.	.
O=c1cc(Cl)[nH]c(=O)n1CCNc1ncc(C(F)(F)F)cc1Cl	-0.99	-10	4	-1.4	52*	-13
C=Cn1ccnc1P(=S)(c1ccc2c(c1)c1ccccc1n2CC)c1nccn1C=C	-5.2*	-13	5	-1.1	-4	1
COc1ccc(CNC(=O)c2nnn(Cc3ccc(OC)cc3)c2N)cc1	-5.2*	-14	2	.	2	-25
O=C(NCc1ccccc1)c1ccc(-c2ccccc2F)o1	-4.2*	-9	5	-1.1	7	-4
Cc1ccc(C(=O)N/C(=C\c2ccco2)C(=O)NCCCn2ccnc2)cc1C	0.14	-5	-1	1.1	3	14
CCc1cc[n+](-c2nc([O-])sc2C=O)cc1	-0.77	-5	-1	-0.01	46*	-13
O=C(NCCc1ccccc1F)[C@@H]1CSC2c3ccccc3C(=O)N21 (stereo partly specified)	-8.2*	-1	-7	0.26	3	-6
O=C(Nc1ccccc1-c1nnc(SCc2ccccc2)o1)c1ccccc1	-5.8*	-18	2	-0.67	13	24

Assay outcomes: PubChem, several laboratories
